{"data": "Measured values gathered from unrelated publications", "observed": "cell growth or viability", "note": "Compare with care: the assays were run in different laboratories."}
{"SMILES": "Cc1cccc(/C=C/C(=O)Nc2cc(-c3ccnc(N4CCC(O)CC4)c3)ccn2)c1", "cell line": "A549", "test": "MTT", "conditions": "5 µM", "endpoint": "inhibition", "result": "74.5%"}
{"SMILES": "Cc1c(Cc2ccccc2)c(=O)oc2c(C)c(OCC(=O)NN=Cc3ccco3)ccc12", "cell line": "PC-3", "test": "MTT", "conditions": "500 µg/mL", "endpoint": "viability", "result": "8.21%"}
{"SMILES": "O=C(/C=C/c1cccc(F)c1)Nc1cc(-c2ccnc(N3CCC(O)CC3)c2)ccn1", "cell line": "A549", "test": "MTT", "conditions": "5 µM", "endpoint": "inhibition", "result": "62.4%"}
{"SMILES": "COc1ccc(-c2cc(-c3ccc(OC)cc3)c3c(=O)n(C)c(=O)n(C)c3n2)cc1", "cell line": "PC-3", "test": "MTT", "conditions": "48 h", "endpoint": "IC50", "result": "26.2 µM"}
{"SMILES": "CCc1c(C)c2ccc(OCC(=O)NNC(=S)Nc3ccccc3)c(C)c2oc1=O", "cell line": "PC-3", "test": "MTT", "conditions": "125 µg/mL", "endpoint": "viability", "result": "4.76%"}
{"SMILES": "Cc1nc(Nc2ccc3c(c2)C(C)(C)C(=O)N3C)c2ccccc2n1", "cell line": "A549", "test": "MTT", "endpoint": "IC50", "result": "2.09 µM"}
{"SMILES": "COc1ccc(-c2cc(-c3ccc(Br)cc3)c3c(=O)[nH]c(=O)[nH]c3n2)cc1", "cell line": "PC-3", "test": "MTT", "conditions": "48 h", "endpoint": "IC50", "result": "15.9 µM"}
{"SMILES": "COc1cccc2c1C(=O)c1c(O)c3c(c(O)c1C2=O)C[C@@](O)(C(=O)CO)C[C@@H]3O[C@H]1C[C@H](N)[C@H](O)[C@H](C)O1", "cell line": "A549", "test": "MTT", "conditions": "50 µg/mL, 48 h, serum-free", "endpoint": "viability", "result": "20.2%"}
{"SMILES": "C=CC(=O)NC1CCN(c2ncc3ncnc(Nc4ccc(Oc5ccc6c(c5)ncn6C)c(C)c4)c3n2)CC1", "cell line": "NCI-H2170", "endpoint": "IC50", "result": "0.0581 µM"}
{"SMILES": "COc1ccc(-c2cc(-c3ccc(OC)cc3)c3c(=O)[nH]c(=O)[nH]c3n2)cc1", "cell line": "PC-3", "test": "MTT", "conditions": "48 h", "endpoint": "IC50", "result": "12.3 µM"}
{"SMILES": "O=C(C=Cc1ccccc1)Nc1cccc(-c2ccnc(N3CCOCC3)c2)c1", "cell line": "A549", "test": "MTT", "conditions": "5 µM", "endpoint": "inhibition", "result": "49.3%"}
{"SMILES": "CCC[C@H]1NC(=O)[C@H](Cc2cc(Cl)ccc2-c2cnn(C)c2)N(C)C(=O)[C@H](CC(C)C)NC(=O)[C@@H](N(C)C(=O)[C@H](CCCCN2CCOCC2)NC(=O)[C@@H](c2cccnc2)C2CCCCC2)CCCCNC1=O", "cell line": "NCI-H1048", "test": "MTT", "conditions": "5 days", "endpoint": "GI50", "result": "3 µM"}
{"SMILES": "C=CCOc1ccc2c(C)c(CC)c(=O)oc2c1C", "cell line": "PC-3", "test": "MTT", "conditions": "31.25 µg/mL", "endpoint": "viability", "result": "99.7%"}
{"SMILES": "O=C(CCc1ccccc1)Nc1cc(-c2ccnc(N3CCC(O)CC3)c2)ccn1", "cell line": "A549", "test": "MTT", "conditions": "5 µM", "endpoint": "inhibition", "result": "65.7%"}
{"SMILES": "CC(=NNC(=O)COc1ccc2c(C)c(Cc3ccccc3)c(=O)oc2c1C)c1ccc(Br)cc1", "cell line": "PC-3", "test": "MTT", "conditions": "31.25 µg/mL", "endpoint": "viability", "result": "14%"}
{"SMILES": "O=C(/C=C/c1ccc(F)cc1)Nc1cc(-c2ccnc(N3CCC(O)CC3)c2)ccn1", "cell line": "A549", "test": "MTT", "conditions": "5 µM", "endpoint": "inhibition", "result": "62.2%"}
{"SMILES": "COc1cc2ncnc(Nc3ccc4c(c3)/C(=C/c3ccccc3)C(=O)N4)c2cc1OC", "cell line": "A549", "test": "MTT", "endpoint": "IC50", "result": "17.1 µM"}
{"SMILES": "Cc1cccc(/C=C/C(=O)Nc2cccc(-c3ccnc(N4CCOCC4)c3)c2)c1", "cell line": "A549", "test": "MTT", "conditions": "5 µM", "endpoint": "inhibition", "result": "29.4%"}
{"SMILES": "CCOc1ccc2c(C)c(CC)c(=O)oc2c1C", "cell line": "PC-3", "test": "MTT", "conditions": "125 µg/mL", "endpoint": "viability", "result": "51%"}
{"SMILES": "Cc1cc(NC(=O)C=Cc2ccccc2)cc(-c2ccnc(N3CCC(CO)CC3)c2)c1", "cell line": "A549", "test": "MTT", "conditions": "5 µM", "endpoint": "inhibition", "result": "54.3%"}
{"SMILES": "O=C(O)c1ccc2c(c1)nc(Nc1cccc(Cl)c1)c1ccncc12", "cell line": "NCI-H522", "test": "resazurin", "conditions": "48 h", "endpoint": "IC50", "result": "9.3 µM"}
{"SMILES": "CCc1c(C)c2ccc(OCC=Cc3ccccc3)c(C)c2oc1=O", "cell line": "PC-3", "test": "MTT", "conditions": "250 µg/mL", "endpoint": "viability", "result": "18.1%"}
{"SMILES": "Cc1cccc(/C=C/C(=O)Nc2cccc(-c3ccnc(N4CCC(O)CC4)c3)c2)c1", "cell line": "A549", "test": "MTT", "conditions": "5 µM", "endpoint": "inhibition", "result": "54.8%"}
{"SMILES": "Cc1nc(Nc2ccc3c(c2)/C(=C/c2ccccc2C)C(=O)N3C)c2ccccc2n1", "cell line": "A549", "test": "MTT", "endpoint": "IC50", "result": "21.6 µM"}
{"SMILES": "Cc1c(Cc2ccccc2)c(=O)oc2c(C)c(OCC(=O)NN=Cc3ccc(Cl)cc3)ccc12", "cell line": "PC-3", "test": "MTT", "conditions": "31.25 µg/mL", "endpoint": "viability", "result": "61.2%"}
{"SMILES": "COc1cc2ncnc(N(C)c3ccc4c(c3)/C(=C/c3ccccc3)C(=O)N4C)c2cc1OC (mixture of isomers)", "cell line": "A549", "test": "MTT", "endpoint": "IC50", "result": "3.24 µM"}
{"SMILES": "Cc1c(Cc2ccccc2)c(=O)oc2c(C)c(OCC(=O)NN=Cc3ccccc3)ccc12", "cell line": "PC-3", "test": "MTT", "conditions": "125 µg/mL", "endpoint": "viability", "result": "21.2%"}
